# Article PMC5720355 (ACS chemical biology, 2017)
# What was measured:
# [1] = system: Glioblastoma (U87-MG) cells; test: Tau degradation in U87MG cells, immunoblot; format: cell-based, human; settings: 50 μM, 24 h, cycloheximide 20 μg/mL
# [2] = biological target: purified 20S proteasome with tau441 and GAPDH (Homo sapiens, UniProt P25787+P60900); test: In vitro degradation of tau441; format: biochemical; settings: compounds 30 μM; SDS 0.02%
# In short: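 Pre-incubate 15nM purified human 20S proteasome with test compound or vehicle for 20 min at RT in 20mM HEPES pH 7.4, 2mM EDTA, 1mM EGTA. Add recombinant tau441 plus GAPDH (0.1μM each, final) and incubate 1 h at 37 °C. Resolve on a 4-20% tris-glycine gel and immunoblot. Quantify tau by densitometry against untreated tau control.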
# [3] = biological target: human constitutive 20S proteasome (CT-L, β5) (Homo sapiens, UniProt P25787+P60900); test: Proteasome activity assay, 20S chymotrypsin-like; format: biochemical; settings: for enhancement of 20S proteolytic (CT-L) activity, in words: CT-L peptide substrate
# [4] = system: HEK 293 cells stably expressing ODC-GFPSpark; test: ODC-GFPSpark degradation in HEK 293T cells, immunoblot; format: cell-based, human; settings: 50 μM, 24 h, cycloheximide 20 μg/mL
# 20S proteasome = settings: read-out: EC50, enhancing 20S mediated protein degradation; cited from earlier work
# [5] = biological target: human constitutive 20S proteasome (T-L, β2) (Homo sapiens, UniProt P25787+P60900); test: Proteasome activity assay, 20S tryptic-like; format: biochemical; settings: read-out: EC50, tryptic-like (T-L) activity; Boc-LRR-AMC
# 26S proteasome = 26S proteasome (Homo sapiens, UniProt P25787+P60900); test: Proteasome activity assay, 26S-mediated proteolysis of CT-L peptide probe; format: biochemical
# In short: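 Pre-incubate 1nM human 26S proteasome with test compound for 10 min at RT in 50mM Tris-HCl pH 7.5 containing 5mM MgCl2 and 2.5mM ATP. Add Suc-LLVY-AMC (10μM) and read the fluorescence increase per minute for 1 h at 37 °C (380-460nm). Express activity as fold of vehicle control.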
# [6] = biological target: purified human 20S proteasome with α-synuclein and GAPDH (Homo sapiens, UniProt P25787+P60900); test: In vitro degradation of α-synuclein; format: biochemical
# In short: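 Pre-incubate 15nM purified human 20S with test compound (3, 10, 30 μM) or vehicle for 20 min at RT in 20mM HEPES pH 7.4, 2mM EDTA, 1mM EGTA. Add recombinant α-synuclein and GAPDH (0.5μM each, final) and incubate 1 h at 37 °C. Immunoblot α-syn and GAPDH. Controls: reactions without 20S, and 20S pre-treated with bortezomib (3μM).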
# [7] = biological target: human constitutive 20S proteasome (Casp-L, β1) (Homo sapiens, UniProt P25787+P60900); test: Proteasome activity assay, 20S caspase-like; format: biochemical; settings: read-out: EC50, caspase-like (Casp-L) activity; Z-LLE-AMC
rate of 20S-mediated degradation of tau compared to 20S/vehicle control [2],"enhancement of 20S proteolytic (CT-L) activity, in words [3]",Compound,tau concentrations compared to the vehicle control [1],GFP-ODC levels compared to controls [4],also measured
–,–,CC(C)CCCN1c2ccccc2Sc2ccccc21 [compound 1],modest clearance of tau,–,–
significantly enhance,enhanced 20S proteolytic activity,"CN(C)CCCN1c2ccccc2Sc2ccc(Cl)cc21 [chlorpromazine, reference compound]",significantly reducing tau concentrations,reduced GFP-ODC levels,–
–,–,CCCCC/C=C\C/C=C\C/C=C\C/C=C\CCCC(=O)Nc1ccc(O)cc1 [AM-404],–,–,EC50 (20S proteasome): ~32 µM
significantly enhance,enhanced 20S proteolytic activity,O=S(=O)(O)CCCCN1c2ccccc2Sc2ccccc21 [compound 2],significantly reducing tau concentrations,reduced GFP-ODC levels,"EC50 [5]: 10 µM; effect on 26S-mediated proteolysis of the CT-L peptide probe (26S proteasome): did not affect; fold enhancement of 20S activity ([3]; at 10 μM): ~4 fold; concentration above which 20S activity drops ([3]; concentration response up to 70 μM, CT-L substrate): > 35 µM; rate of 20S-mediated degradation of α-syn compared to 20S/vehicle control ([6]; 3, 10 and 30 μM, concentration-dependent): significantly enhanced; α-Syn levels in the absence of 20S or with 20S pretreated with bortezomib ([6]; BTZ 3 μM): unaffected; 20S-mediated degradation of the structured protein GAPDH ([6]; any of the concentrations tested (3, 10, 30 μM)): does not enhance; EC50 [7]: 4.8 µM"

Compound,rate of 20S-mediated degradation of tau compared to 20S/vehicle control [2],"enhancement of 20S proteolytic (CT-L) activity, in words [3]",tau concentrations compared to the vehicle control [1],GFP-ODC levels compared to controls [4],also measured
"CCCCCCCCCCCCOS(=O)(=O)[O-].[Na+] [SDS, sodium dodecyl sulfate]",prevents,–,–,–,–
O=S(=O)(O)CCCN1c2ccccc2Sc2ccc(Cl)cc21 [compound 3],–,no significant enhancement,–,–,–
